Measured values from ChEMBL document CHEMBL1155230, “Synthesis, biological evaluation, and structure-activity relationships for 5-[(E)-2-arylethenyl]-3-isoxazolecarboxylic acid alkyl ester derivatives as valuable antitubercular chemotypes” (J Med Chem, 2009).
Values after ≈ are worked out from the molar mass of the structure shown.

Assays:
[1] = test system: Mycobacterium tuberculosis; experiment: Antimycobacterial activity against Mycobacterium tuberculosis H37Rv replicating form by alamar blue assay; type: functional
In short: (§1)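 M. tuberculosis H37Rv (ATCC 27294) was tested, in replicating form by MABA and in nonreplicating form by LORA, following published procedures. The value is the MIC, reported as the average of three individual determinations.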

[2] = test system: Mycobacterium tuberculosis; experiment: Antimycobacterial activity against non replicating persistent form of Mycobacterium tuberculosis H37Rv after 10 days by low oxygen recovery assay; type: functional; conditions: 240 h; in short: as §1
[3] = test system: Vero; experiment: Cytotoxicity against african green monkey Vero cells after 72 hrs; type: cell-based; conditions: Chlorocebus sabaeus
[4] = test system: Candida albicans; experiment: Antimicrobial activity against Candida albicans; type: functional
[5] = test system: Staphylococcus aureus; experiment: Antimicrobial activity against Staphylococcus aureus; type: functional
[6] = test system: Mycolicibacterium smegmatis; experiment: Antimicrobial activity against Mycobacterium smegmatis; type: functional
[7] = test system: Escherichia coli; experiment: Antimicrobial activity against Escherichia coli; type: functional

CCOC(=O)c1cc(COc2cc(C(F)(F)F)nc3c(C(F)(F)F)cccc23)on1
MIC90 [1]: 0.9 µM (≈ 0.391 µg/mL)
MIC90 [2]: 12.2 µM (≈ 5.3 µg/mL)

CCOC(=O)c1cc(/C=C/c2ccc(C(F)(F)F)cc2)on1
MIC90 [1]: 3.9 µM (≈ 1.21 µg/mL)
MIC90 [2]: 6.8 µM (≈ 2.12 µg/mL)

CCOC(=O)c1cc(/C=C/c2ccccc2C(F)(F)F)on1
MIC90 [1]: 3.9 µM (≈ 1.21 µg/mL)
MIC90 [2]: 12.1 µM (≈ 3.77 µg/mL)

CCOC(=O)c1cc(/C=C/c2ccco2)on1
MIC90 [1]: 7.9 µM (≈ 1.84 µg/mL)
IC50 [3]: > 128 µM
MIC90 [2]: 50.2 µM (≈ 11.7 µg/mL)

CCOC(=O)c1cc(CCc2cc(O)cc(O)c2)on1
MIC90 [1]: > 128 µM
MIC90 [2]: > 128 µM

CCOC(=O)c1cc(/C=C\c2cccc(OC)n2)on1
MIC90 [1]: 27.5 µM (≈ 7.54 µg/mL)
MIC90 [2]: 45.9 µM (≈ 12.6 µg/mL)

CCOC(=O)c1cc(/C=C/c2c(Cl)ccc(C)c2F)on1
MIC90 [1]: 3.5 µM (≈ 1.08 µg/mL)
IC50 [3]: > 128 µM
MIC90 [2]: 7 µM (≈ 2.17 µg/mL)

CCOC(=O)c1cc(/C=C/c2ccccc2CC)on1
MIC90 [1]: 0.98 µM (≈ 0.266 µg/mL)
IC50 [3]: > 128 µM
MIC90 [2]: 2 µM (≈ 0.543 µg/mL)

CCCCOC(=O)c1cc(/C=C/c2ccc(OC)nc2)on1
MIC90 [1]: 2 µM (≈ 0.605 µg/mL)
MIC90 [2]: 6.7 µM (≈ 2.03 µg/mL)

CCOC(=O)c1cc(/C=C/c2ccnc3ccccc23)on1
MIC90 [1]: 0.2 µM (≈ 0.0589 µg/mL)
MIC90 [2]: 2.6 µM (≈ 0.765 µg/mL)

CCOC(=O)c1cc(/C=C/c2ccc(C)c3ccccc23)on1
MIC90 [1]: 17.3 µM (≈ 5.32 µg/mL)
IC50 [3]: > 128 µM
MIC90 [2]: 3.6 µM (≈ 1.11 µg/mL)

CCOC(=O)c1cc(/C=C/c2ccc(N3CCN(C)CC3)cc2)on1
MIC90 [1]: 15.2 µM (≈ 5.19 µg/mL)
MIC90 [2]: 37.4 µM (≈ 12.8 µg/mL)

CCOC(=O)c1cc(/C=C/c2ccc(F)cc2F)on1
MIC90 [1]: 5.3 µM (≈ 1.48 µg/mL)
IC50 [3]: > 128 µM
MIC90 [2]: 13.8 µM (≈ 3.85 µg/mL)

CCOC(=O)c1cc(/C=C/c2cc(Cl)cc(Cl)c2)on1
MIC90 [1]: 5.4 µM (≈ 1.69 µg/mL)
IC50 [3]: > 128 µM
MIC90 [2]: 5.9 µM (≈ 1.84 µg/mL)

O=C(O)c1cc(/C=C/c2cccc(C(F)(F)F)c2)on1
MIC90 [1]: > 128 µM
MIC90 [2]: > 128 µM

CCOC(=O)c1cc(/C=C/c2ccccc2)on1
MIC90 [1]: 11.7 µM (≈ 2.85 µg/mL)
MIC90 [2]: 18 µM (≈ 4.38 µg/mL)

CCCCOC(=O)c1cc(/C=C/c2ccnc3ccc(OC)cc23)on1
MIC90 [1]: 1.1 µM (≈ 0.388 µg/mL)
IC50 [3]: > 128 µM
MIC90 [2]: 1.8 µM (≈ 0.634 µg/mL)

CCOC(=O)c1cc(/C=C/c2cc(OCc3ccccc3)cc(OCc3ccccc3)c2)on1
MIC90 [1]: 6.3 µM (≈ 2.87 µg/mL)
IC50 [3]: > 128 µM
MIC90 [2]: 4.7 µM (≈ 2.14 µg/mL)

CCOC(=O)c1cc(/C=C/c2ccsc2)on1
MIC90 [1]: 1.6 µM (≈ 0.399 µg/mL)
IC50 [3]: > 128 µM
MIC90 [2]: 26.9 µM (≈ 6.71 µg/mL)

O=C(O)c1cc(/C=C/c2cccc3ccccc23)on1
MIC90 [1]: > 128 µM
MIC90 [2]: > 128 µM

CCCCCCCCOC(=O)c1cc(/C=C/c2c(Cl)cncc2Cl)on1
MIC90 [1]: 10.9 µM (≈ 4.33 µg/mL)
IC50 [3]: > 128 µM
MIC90 [2]: 9.2 µM (≈ 3.66 µg/mL)

CCCCCCC(C)OC(=O)c1cc(/C=C/c2c(Cl)cncc2Cl)on1 (stereo not given)
MIC90 [1]: 8.3 µM (≈ 3.3 µg/mL)
IC50 [3]: > 128 µM
MIC90 [2]: 24.2 µM (≈ 9.61 µg/mL)

CCOC(=O)c1cc(/C=C/c2cccc(OC)c2)on1
MIC90 [1]: 3.7 µM (≈ 1.01 µg/mL)
IC50 [3]: > 128 µM
MIC90 [2]: 8.8 µM (≈ 2.4 µg/mL)

CCOC(=O)c1cc(/C=C/c2cc(F)cc(F)c2)on1
MIC90 [1]: 3.7 µM (≈ 1.03 µg/mL)
IC50 [3]: > 128 µM
MIC90 [2]: 8.9 µM (≈ 2.49 µg/mL)

CCOC(=O)c1cc(/C=C/c2ccccc2SC)on1
MIC90 [1]: 0.96 µM (≈ 0.278 µg/mL)
IC50 [3]: > 128 µM
MIC90 [2]: 7.8 µM (≈ 2.26 µg/mL)

CCOC(=O)c1cc(/C=C/c2cccc(N)c2)on1
MIC90 [1]: 7.5 µM (≈ 1.94 µg/mL)
IC50 [3]: > 128 µM
MIC90 [2]: 20.7 µM (≈ 5.35 µg/mL)

CCOC(=O)c1cc(/C=C/c2cccc(C(C)C)c2)on1
MIC90 [1]: 3.1 µM (≈ 0.885 µg/mL)
IC50 [3]: > 128 µM
MIC90 [2]: 8.3 µM (≈ 2.37 µg/mL)

CCOC(=O)c1cc(/C=C/c2cc(OC)cc(OC)c2)on1
MIC90 [1]: 2 µM (≈ 0.607 µg/mL)
IC50 [3]: > 128 µM
MIC90 [2]: 3.6 µM (≈ 1.09 µg/mL)

CCOC(=O)c1cc(/C=C/c2ccc(OC)nc2)on1
MIC90 [1]: 1.4 µM (≈ 0.384 µg/mL)
IC50 [3]: > 128 µM
MIC90 [2]: 86.6 µM (≈ 23.8 µg/mL)

CCOC(=O)c1cc(/C=C/c2cccc(Cl)c2)on1
MIC90 [1]: 2.3 µM (≈ 0.639 µg/mL)
IC50 [3]: > 128 µM
MIC90 [2]: 6.7 µM (≈ 1.86 µg/mL)

CCOC(=O)c1cc(/C=C\c2cc(F)cc(F)c2)on1
MIC90 [1]: 29.2 µM (≈ 8.15 µg/mL)
IC50 [3]: > 128 µM
MIC90 [2]: 12.3 µM (≈ 3.43 µg/mL)

CCC(CC)OC(=O)c1cc(/C=C/c2c(Cl)cncc2Cl)on1
MIC90 [1]: 7.9 µM (≈ 2.81 µg/mL)
IC50 [3]: > 128 µM
MIC90 [2]: 8.9 µM (≈ 3.16 µg/mL)

CCOC(=O)c1cc(/C=C/c2cccc(C(F)(F)F)c2)on1
MIC90 [1]: 0.73 µM (≈ 0.227 µg/mL)
MIC [4]: > 100 µM
IC50 [3]: > 128 µM
MIC [5]: > 100 µM
MIC [6]: > 100 µM
MIC90 [2]: 21.1 µM (≈ 6.57 µg/mL)
MIC [7]: > 100 µM

CCOC(=O)c1cc(/C=C/c2cccc(C)c2)on1
MIC90 [1]: 6.5 µM (≈ 1.67 µg/mL)
IC50 [3]: > 128 µM
MIC90 [2]: 7.4 µM (≈ 1.9 µg/mL)

CCOC(=O)c1cc(/C=C/c2cccc3ccccc23)on1
MIC90 [1]: 1.6 µM (≈ 0.469 µg/mL)
IC50 [3]: > 128 µM
MIC90 [2]: 4 µM (≈ 1.17 µg/mL)

Clc1cncc(Cl)c1/C=C/c1ccno1
MIC90 [1]: > 128 µM
MIC90 [2]: > 128 µM

CCOC(=O)c1cc(/C=C/c2c(Cl)cccc2Cl)on1
MIC90 [1]: 2.5 µM (≈ 0.78 µg/mL)
MIC90 [2]: 3.5 µM (≈ 1.09 µg/mL)

CCOC(=O)c1cc(CCc2cccc(C(F)(F)F)c2)on1
MIC90 [1]: 14.2 µM (≈ 4.45 µg/mL)
MIC90 [2]: 15.6 µM (≈ 4.89 µg/mL)

CCOC(=O)c1cc(/C=C/c2ccc(OC)cc2F)on1
MIC90 [1]: 3.8 µM (≈ 1.11 µg/mL)
MIC90 [2]: 10.7 µM (≈ 3.12 µg/mL)

CCOC(=O)c1cc(/C=C/c2cccc(O)c2)on1
MIC90 [1]: 7.8 µM (≈ 2.02 µg/mL)
IC50 [3]: > 128 µM
MIC90 [2]: 28.7 µM (≈ 7.44 µg/mL)

O=C(OCCCC1CCCC1)c1cc(/C=C/c2c(Cl)cncc2Cl)on1
MIC90 [1]: 7.3 µM (≈ 2.89 µg/mL)
MIC90 [2]: 9.3 µM (≈ 3.68 µg/mL)

CCOC(=O)c1cc(/C=C/c2cccc(OC)n2)on1
MIC90 [1]: 3.8 µM (≈ 1.04 µg/mL)
MIC90 [2]: 16 µM (≈ 4.39 µg/mL)

CCOC(=O)c1cc(/C=C\c2cccc([N+](=O)[O-])c2)on1
MIC90 [1]: 5.4 µM (≈ 1.56 µg/mL)
IC50 [3]: > 128 µM
MIC90 [2]: 10.9 µM (≈ 3.14 µg/mL)

CCOC(=O)c1cc(/C=C/c2c(Cl)cncc2Cl)on1
MIC90 [1]: 0.59 µM (≈ 0.185 µg/mL)
MIC [4]: > 100 µM
IC50 [3]: > 128 µM
MIC [5]: > 100 µM
MIC [6]: 94.4 µM (≈ 29.6 µg/mL)
MIC90 [2]: 5.1 µM (≈ 1.6 µg/mL)
MIC [7]: > 100 µM

CCCCOC(=O)c1cc(/C=C/c2cccc(OC)c2)on1
MIC90 [1]: 1.8 µM (≈ 0.542 µg/mL)
MIC90 [2]: 7.6 µM (≈ 2.29 µg/mL)

CCOC(=O)c1cc(/C=C/c2ccnc3ccc(OC)cc23)on1
MIC90 [1]: 0.4 µM (≈ 0.13 µg/mL)
MIC90 [2]: 1.1 µM (≈ 0.357 µg/mL)

CCOC(=O)c1cc(/C=C/c2cccc([N+](=O)[O-])c2)on1
MIC90 [1]: 1.2 µM (≈ 0.346 µg/mL)
IC50 [3]: > 128 µM
MIC90 [2]: 5.1 µM (≈ 1.47 µg/mL)

CCOC(=O)c1cc(/C=C/c2ccncc2)on1
MIC90 [1]: 15.5 µM (≈ 3.79 µg/mL)
IC50 [3]: > 128 µM
MIC90 [2]: 52.4 µM (≈ 12.8 µg/mL)

NNC(=O)c1ccncc1 [ISONIAZID]
MIC90 [1]: 0.84 µM (≈ 0.115 µg/mL)
IC50 [3]: 128 µM
MIC90 [2]: > 128 µM

COc1c(N2C[C@@H]3CCCN[C@@H]3C2)c(F)cc2c(=O)c(C(=O)O)cn(C3CC3)c12 [MOXIFLOXACIN]
MIC90 [1]: 0.46 µM (≈ 0.185 µg/mL)
MIC90 [2]: > 128 µM

CO[C@H]1/C=C/O[C@@]2(C)Oc3c(C)c(O)c4c(O)c(c(/C=N/N5CCN(C)CC5)c(O)c4c3C2=O)NC(=O)/C(C)=C\C=C\[C@H](C)[C@H](O)[C@@H](C)[C@@H](O)[C@@H](C)[C@H](OC(C)=O)[C@@H]1C [RIFAMPIN]
MIC90 [1]: 0.1 µM (≈ 0.0823 µg/mL)
MIC90 [2]: 1.9 µM (≈ 1.56 µg/mL)
